According to ChEMBL document CHEMBL3259534, “Diterpenoids from Croton laui and their cytotoxic and antimicrobial activities” (J Nat Prod, 2014):
In brackets after ≈: the same amount, converted by molar mass.

How the values were obtained:
HL-60 = assay: Cytotoxicity against human HL60 cells after 72 hrs by MTT assay; type: functional, cell-based; conditions: HL-60, 72 h
In short: (§1)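 MTT viability assay on HL-60 human premyelocytic leukemia cells and P-388 murine leukemia cells. Adriamycin was included as the positive control.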

P388 = assay: Cytotoxicity against mouse P388 cells after 72 hrs by MTT assay; type: functional, cell-based; conditions: P388, 72 h; in short: as §1
Staphylococcus aureus = assay: Antimicrobial activity against Staphylococcus aureus ATCC 25923 by microdilution method; type: functional
In short: (§2)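 In vitro antibacterial test by microdilution. Strains were drawn from a panel of Gram-positive and Gram-negative bacteria. Ofloxacin was run as the positive control. The read-out is MIC.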

[1] = tested on: Staphylococcus epidermidis; assay: Antimicrobial activity against Staphylococcus epidermidis ATCC 12228 by microdilution method; type: functional; in short: as §2
Kocuria rhizophila = assay: Antimicrobial activity against Micrococcus luteus ATCC 9341 by microdilution method; type: functional; in short: as §2
Bacillus subtilis = assay: Antimicrobial activity against Bacillus subtilis CMCC 63501 by microdilution method; type: functional
Escherichia coli = assay: Antimicrobial activity against Escherichia coli ATCC 25922 by microdilution method; type: functional; in short: as §2
Shigella flexneri = assay: Antimicrobial activity against Shigella flexneri ATCC 12022 by microdilution method; type: functional; in short: as §2
Pseudomonas aeruginosa = assay: Antimicrobial activity against Pseudomonas aeruginosa ATCC 14502 by microdilution method; type: functional; in short: as §2
Candida albicans = assay: Antimicrobial activity against Candida albicans ATCC 1600 by agar dilution method; type: functional
In short: (§3)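 In vitro antifungal test by agar dilution against a panel of yeasts and dermatophytes. Amphotericin B served as the positive control. Activity is reported as MIC.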

Saccharomyces = assay: Antimicrobial activity against Saccharomyces sake ATCC 26421 by agar dilution method; type: functional; in short: as §3
Nannizzia gypsea = assay: Antimicrobial activity against Microsporum gypseum ATCC 14683 by agar dilution method; type: functional; in short: as §3
Trichophyton rubrum = assay: Antimicrobial activity against Trichophyton rubrum ATCC 10218 by agar dilution method; type: functional; in short: as §3

Compound	IC50 (HL-60) [µM]	IC50 (P388) [µM]	MIC (Staphylococcus aureus) [µM]	MIC [1] [µM]	MIC (Kocuria rhizophila) [µM]	MIC (Bacillus subtilis) [µM]	MIC (Escherichia coli) [µM]	MIC (Shigella flexneri) [µM]	MIC (Pseudomonas aeruginosa) [µM]	MIC (Candida albicans) [µM]	MIC (Saccharomyces) [µM]	MIC (Nannizzia gypsea) [µM]	MIC (Trichophyton rubrum) [µM]
C[C@@H]1CC[C@]2(C)[C@H](CC[C@@H](O)[C@]2(C)O)[C@@]1(C)CCc1ccoc1	≥ 10	≥ 10	> 150	> 150	> 150	> 150	> 150	> 150	> 150	> 150	> 150	> 150	> 150
C/C(=C\CO)[C@@H]1C[C@@H]2[C@@]3(C)CCCC(C)(C)[C@@H]3C[C@H](O)[C@@]2(C)O1	≥ 10	≥ 10	> 150	> 150	> 150	> 150	> 150	> 150	> 150	> 150	> 150	> 150	> 150
C[C@@H]1CC[C@]2(C)[C@H](CC[C@@H](O)[C@]2(C)O)[C@@]1(C)C[C@H](O)c1ccoc1	≥ 10	≥ 10	> 150	> 150	> 150	> 150	> 150	> 150	> 150	> 150	> 150	> 150	> 150
COC(=O)C1=CCC[C@@H]2[C@]13CC[C@H](C)[C@@]21C[C@H](c2ccoc2)O[C@H]1O[C@@H]3O	≥ 10	≥ 10	> 150	> 150	> 150	> 150	> 150	> 150	> 150	> 150	> 150	> 150	> 150
COC(=O)C1=CCC[C@@H]2[C@]13CC[C@H](C)[C@@]21C[C@H](c2ccoc2)O[C@H]1O[C@H]3O	≥ 10	≥ 10	> 150	> 150	> 150	> 150	> 150	> 150	> 150	> 150	> 150	> 150	> 150
C=C1C[C@H](OC(C)=O)[C@]23C(C(=O)OC)=CCC[C@H]2[C@]12C[C@H](c1ccoc1)O[C@H]2O[C@@H]3O	≥ 10	≥ 10	> 150	> 150	> 150	> 150	> 150	> 150	> 150	> 150	> 150	> 150	> 150
C=C1C[C@H](OC(C)=O)[C@]23C(C(=O)OC)=CCC[C@H]2[C@]12C[C@H](c1ccoc1)O[C@H]2O[C@H]3O	≥ 10	≥ 10	> 150	> 150	> 150	> 150	> 150	> 150	> 150	> 150	> 150	> 150	> 150
C=C1CC[C@H]2[C@](C)(CO)[C@H](O)CC[C@]2(C)[C@H]1C/C=C(\C)C=O	≥ 10	≥ 10	> 150	> 150	> 150	> 150	> 150	> 150	> 150	> 150	> 150	> 150	> 150
CC1=CCC[C@@H]2[C@@](C)(CCC3=CCOC3)[C@H](C)CC[C@@]12C (relative stereo)	≥ 10	≥ 10	43.4 (≈ 12.5 µg/mL)	43.4 (≈ 12.5 µg/mL)	43.4 (≈ 12.5 µg/mL)	43.4 (≈ 12.5 µg/mL)	–	–	–	–	–	–	–
C[C@@H]1C(=O)CC[C@H]2[C@@]1(C)CC[C@H]1C(=O)O[C@H](c3ccoc3)C[C@]21C (relative stereo)	≥ 10	≥ 10	> 150	> 150	> 150	> 150	> 150	> 150	> 150	> 150	> 150	> 150	> 150
C=C1[C@H](O)CC[C@@H]2[C@@]3(C)C[C@@H](c4ccoc4)OC(=O)[C@@H]3CC[C@@]12C (relative stereo)	≥ 10	≥ 10	> 150	> 150	> 150	> 150	> 150	> 150	> 150	> 150	> 150	> 150	> 150
C=C1CC[C@]23C(C(=O)OC)=CCC[C@H]2[C@]12C[C@H](c1ccoc1)O[C@H]2O[C@H]3O (relative stereo)	≥ 10	≥ 10	> 150	> 150	> 150	> 150	> 150	> 150	> 150	> 150	> 150	> 150	> 150
C=C1C[C@@H]2OC(=O)C3=CCC[C@H]4[C@]15C[C@H](c1ccoc1)O[C@H]5OC(=O)[C@]324 (relative stereo)	9.42	7.45	> 150	> 150	> 150	> 150	> 150	> 150	> 150	> 150	> 150	> 150	> 150
C=C1CC[C@]23C(C(=O)OC)=CCC[C@H]2[C@]12C[C@H](c1ccoc1)O[C@H]2O[C@@H]3O (relative stereo)	≥ 10	≥ 10	> 150	> 150	> 150	> 150	> 150	> 150	> 150	> 150	> 150	> 150	> 150
